Results taken from ChEMBL document CHEMBL1212724, “Rapid selection of cyclic peptides that reduce alpha-synuclein toxicity in yeast and animal models” (Nat Chem Biol, 2009).
Active and inactive are the calls of the source. The rule behind the calls is not given here. Bridge positions count the residues as written; N and C are the ends. Peptide text beside a SMILES is read from it.

Columns and labels:
[1] = molecular target: Alpha-synuclein (Homo sapiens) (UniProt P37840); assay: Inhibition of alpha-synuclein-mediated toxicity in yeast transfected with human alpha-synuclein by spotting assay
Method in brief: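 Haploid W303 IntTox strain carrying integrated GAL1-driven human α-syn-YFP, transformed with CP plasmids by lithium acetate heat shock. At least three independent transformants tested. Cells serially diluted and plated on galactose medium to induce α-syn, then growth scored.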

[2] = molecular target: Alpha-synuclein (Homo sapiens) (UniProt P37840); assay: Inhibition of alpha-synuclein-mediated dopaminergic neurodegeneration in Caenorhabditis elegans transfected with human alpha-synuclein
Method in brief: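 Age-synchronized transgenic worms expressing α-syn and GFP from the Pdat-1 promoter in DA neurons, with extrachromosomal mCP arrays; three independent lines per strain. Six anterior DA neurons (4 CEP, 2 ADE) scored at day 7 on 2% agarose pads with 2 mM levamisole, by epifluorescence. An animal with any dendrite, axon or cell body loss counted as degenerating. 30 worms per trial, three trials per line.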

[3] = molecular target: Huntingtin (Homo sapiens) (UniProt P42858); assay: Inhibition of huntingtin-mediated toxicity in yeast transfected with human huntingtin by spotting assay
Sequence of Huntingtin (Homo sapiens) (P42858 whole entry): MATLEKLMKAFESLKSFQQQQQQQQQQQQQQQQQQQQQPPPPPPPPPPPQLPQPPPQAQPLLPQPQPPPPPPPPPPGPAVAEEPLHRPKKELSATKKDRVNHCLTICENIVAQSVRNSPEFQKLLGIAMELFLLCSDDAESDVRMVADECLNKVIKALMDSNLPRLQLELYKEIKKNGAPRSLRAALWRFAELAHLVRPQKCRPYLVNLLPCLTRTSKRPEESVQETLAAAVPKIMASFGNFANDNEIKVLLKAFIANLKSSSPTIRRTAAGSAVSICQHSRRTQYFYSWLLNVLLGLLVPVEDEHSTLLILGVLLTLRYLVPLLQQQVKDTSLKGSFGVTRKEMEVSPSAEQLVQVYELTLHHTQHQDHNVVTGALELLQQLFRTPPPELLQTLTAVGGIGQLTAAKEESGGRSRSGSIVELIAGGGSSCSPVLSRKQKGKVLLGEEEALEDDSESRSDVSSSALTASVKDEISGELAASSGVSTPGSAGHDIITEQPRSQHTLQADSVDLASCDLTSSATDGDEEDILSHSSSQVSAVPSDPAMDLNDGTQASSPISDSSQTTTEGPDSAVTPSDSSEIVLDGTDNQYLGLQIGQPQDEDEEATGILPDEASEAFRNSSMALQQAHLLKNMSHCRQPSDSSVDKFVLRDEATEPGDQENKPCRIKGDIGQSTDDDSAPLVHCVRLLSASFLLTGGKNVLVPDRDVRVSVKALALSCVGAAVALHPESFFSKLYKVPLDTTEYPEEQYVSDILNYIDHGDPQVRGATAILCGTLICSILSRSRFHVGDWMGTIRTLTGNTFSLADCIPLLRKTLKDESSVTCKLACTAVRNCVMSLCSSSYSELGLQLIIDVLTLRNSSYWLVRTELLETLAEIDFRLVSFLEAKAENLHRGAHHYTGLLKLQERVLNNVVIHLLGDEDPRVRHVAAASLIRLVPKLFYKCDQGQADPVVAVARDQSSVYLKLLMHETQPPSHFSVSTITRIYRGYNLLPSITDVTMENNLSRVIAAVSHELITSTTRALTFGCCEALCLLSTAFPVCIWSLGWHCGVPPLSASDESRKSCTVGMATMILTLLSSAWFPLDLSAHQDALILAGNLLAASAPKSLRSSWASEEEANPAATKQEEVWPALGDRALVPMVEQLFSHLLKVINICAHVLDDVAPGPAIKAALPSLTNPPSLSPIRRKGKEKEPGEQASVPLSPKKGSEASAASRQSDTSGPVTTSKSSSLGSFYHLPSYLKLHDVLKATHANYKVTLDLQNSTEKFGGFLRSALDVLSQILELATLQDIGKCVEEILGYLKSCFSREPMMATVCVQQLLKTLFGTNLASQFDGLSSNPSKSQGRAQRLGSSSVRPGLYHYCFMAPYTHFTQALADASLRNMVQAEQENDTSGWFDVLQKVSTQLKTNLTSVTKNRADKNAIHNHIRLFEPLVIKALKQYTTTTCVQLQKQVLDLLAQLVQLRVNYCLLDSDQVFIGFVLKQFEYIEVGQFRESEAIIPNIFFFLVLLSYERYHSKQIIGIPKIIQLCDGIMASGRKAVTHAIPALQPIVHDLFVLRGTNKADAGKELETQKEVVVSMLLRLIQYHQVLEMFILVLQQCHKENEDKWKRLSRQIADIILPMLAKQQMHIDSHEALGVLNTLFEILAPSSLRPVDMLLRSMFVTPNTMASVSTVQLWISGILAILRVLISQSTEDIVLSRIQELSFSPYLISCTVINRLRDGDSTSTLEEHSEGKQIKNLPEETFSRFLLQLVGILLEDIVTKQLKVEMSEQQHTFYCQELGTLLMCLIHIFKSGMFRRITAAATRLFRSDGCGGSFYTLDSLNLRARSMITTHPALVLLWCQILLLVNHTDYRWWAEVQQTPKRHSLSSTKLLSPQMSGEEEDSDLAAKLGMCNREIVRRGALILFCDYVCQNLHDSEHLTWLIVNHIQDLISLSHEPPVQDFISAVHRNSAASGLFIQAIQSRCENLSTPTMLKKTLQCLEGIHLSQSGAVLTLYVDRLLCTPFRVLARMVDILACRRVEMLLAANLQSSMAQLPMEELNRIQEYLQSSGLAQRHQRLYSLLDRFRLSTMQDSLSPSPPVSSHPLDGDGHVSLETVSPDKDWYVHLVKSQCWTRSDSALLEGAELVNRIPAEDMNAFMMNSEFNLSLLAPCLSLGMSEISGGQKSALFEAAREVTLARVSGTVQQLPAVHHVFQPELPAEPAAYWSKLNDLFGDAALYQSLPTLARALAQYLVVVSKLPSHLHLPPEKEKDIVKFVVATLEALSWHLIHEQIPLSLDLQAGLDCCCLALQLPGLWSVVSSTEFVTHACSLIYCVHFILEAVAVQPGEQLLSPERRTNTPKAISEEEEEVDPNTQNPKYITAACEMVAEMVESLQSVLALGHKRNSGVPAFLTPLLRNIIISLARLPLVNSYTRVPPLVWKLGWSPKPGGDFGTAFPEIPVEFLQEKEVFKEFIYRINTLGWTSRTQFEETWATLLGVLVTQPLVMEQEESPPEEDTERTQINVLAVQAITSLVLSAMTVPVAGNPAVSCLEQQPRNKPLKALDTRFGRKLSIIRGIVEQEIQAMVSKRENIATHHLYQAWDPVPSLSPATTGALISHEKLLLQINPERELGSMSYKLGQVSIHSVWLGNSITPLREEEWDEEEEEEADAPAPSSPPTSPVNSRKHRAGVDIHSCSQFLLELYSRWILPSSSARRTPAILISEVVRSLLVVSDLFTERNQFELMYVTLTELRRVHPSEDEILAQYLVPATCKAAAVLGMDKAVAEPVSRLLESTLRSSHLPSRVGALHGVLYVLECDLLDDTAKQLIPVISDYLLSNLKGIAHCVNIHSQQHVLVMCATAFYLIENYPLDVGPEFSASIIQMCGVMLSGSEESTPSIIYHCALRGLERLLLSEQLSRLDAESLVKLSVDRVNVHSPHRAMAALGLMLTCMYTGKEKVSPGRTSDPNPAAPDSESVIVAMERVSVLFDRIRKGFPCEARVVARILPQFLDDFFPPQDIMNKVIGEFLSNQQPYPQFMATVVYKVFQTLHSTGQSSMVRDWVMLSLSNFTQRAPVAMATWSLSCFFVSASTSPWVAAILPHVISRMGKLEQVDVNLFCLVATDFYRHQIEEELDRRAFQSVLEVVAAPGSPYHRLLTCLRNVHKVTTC

[4] = molecular target: Alpha-synuclein (Homo sapiens) (UniProt P37840); assay: Inhibition of human alpha-synuclein-mediated accumulation of stalled vesicle pools in yeast transfected with human alpha-synuclein after 8 to 12 hrs by electron microscopy
[5] = tested on: Saccharomyces cerevisiae; assay: Effect on lacZ expression in yeast after 36 to 48 hrs by Gal1 reporter gene assay; assay type: functional, organism-based
Method in brief: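 GAL1::LacZ yeast (freshly integrated) grown on galactose plates; single colonies picked at 36–48 h, washed, normalized to OD600 0.4–0.8. CPRG substrate buffer (100 mM HEPES pH 7.25, 150 mM NaCl, 0.5% SDS, 0.75 mg/mL CPRG) added, shaken 30–120 min at room temperature. Absorbance read at 578 nm and corrected for yeast optical density.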

Structure (SMILES) | inhibition [1] | inhibition [2] | Activity [3] | Activity [4] | Activity [5] | percent of animals without neurodegeneration [2]
CC(C)[C@H](NC(=O)[C@H](CCCNC(=N)N)NC(=O)CNC(=O)[C@H](CO)NC(=O)[C@@H]1CSSC[C@H](N)C(=O)N2CCC[C@H]2C(=O)N[C@@H](Cc2c[nH]c3ccccc23)C(=O)N1)C(=O)O (H-CPWCSGRV-OH; disulfide 1-4) | Active | – | – | – | – | –
CC(C)[C@H](NC(=O)[C@H](CCCNC(=N)N)NC(=O)[C@@H](NC(=O)[C@H](CO)NC(=O)[C@H](CS)NC(=O)[C@H](Cc1c[nH]c2ccccc12)NC(=O)[C@@H]1CCCN1C(=O)[C@H](C)N)[C@@H](C)O)C(=O)O (H-APWCSTRV-OH) | – | inactive | – | – | – | –
CC(C)[C@H](NC(=O)[C@H](CCCNC(=N)N)NC(=O)[C@H](C)NC(=O)[C@H](CO)NC(=O)[C@@H]1CSSC[C@H](N)C(=O)N2CCC[C@H]2C(=O)N[C@@H](Cc2c[nH]c3ccccc23)C(=O)N1)C(=O)O (H-CPWCSARV-OH; disulfide 1-4) | Active | – | – | – | – | –
CC(C)C[C@H](NC(=O)[C@H](C)NC(=O)[C@H](C)N)C(=O)N[C@@H](CS)C(=O)N[C@@H](CC(=O)O)C(=O)N1CCC[C@H]1C(=O)N[C@@H](Cc1c[nH]c2ccccc12)C(=O)N[C@@H](Cc1c[nH]c2ccccc12)C(=O)O (H-AALCDPWW-OH) | – | inactive | – | – | – | –
CC(C)C[C@@H]1NC(=O)[C@H](C)NC(=O)[C@@H](N)CSSC[C@@H](C(=O)N[C@@H](CC(=O)O)C(=O)N2CCC[C@H]2C(=O)N[C@@H](Cc2c[nH]c3ccccc23)C(=O)N[C@@H](Cc2c[nH]c3ccccc23)C(=O)O)NC1=O (H-CALCDPWW-OH; disulfide 1-4) | Active | – | inactive | inactive | inactive | 24%
CC(C)[C@H](NC(=O)[C@H](CCCNC(=N)N)NC(=O)[C@@H](NC(=O)[C@H](CO)NC(=O)[C@@H]1CSSC[C@H](N)C(=O)N2CCC[C@H]2C(=O)N[C@@H](Cc2c[nH]c3ccccc23)C(=O)N1)[C@@H](C)O)C(=O)O (H-CPWCSTRV-OH; disulfide 1-4) | Active | – | inactive | inactive | inactive | 26%
